Measured values taken from ChEMBL document CHEMBL4020823, “Highly Selective, Potent, and Oral mTOR Inhibitor for Treatment of Cancer as Autophagy Inducer” (J Med Chem, 2018).
Calls of active or inactive are those of the source. The rule behind the calls is not given here.

Key:
[1] = AUC (0 to infinity) in Sprague-Dawley rat at 20 mg/kg, po administered as single dose by HPLC analysis; type: ADME, organism-based; design: dose 20 mg/kg, route oral, time infinity; settings: in vivo
Summary of the method: (§1)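 Rats fasted overnight, then given one 20 mg/kg dose either iv or po. Blood was collected and centrifuged at once to obtain plasma. Plasma drug levels were measured by HPLC, and PK parameters were derived from the concentration-time data.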

[2] = Clearance in Sprague-Dawley rat at 20 mg/kg, iv administered as single dose by HPLC analysis; type: ADME, organism-based; settings: in vivo; summary of the method: as §1
MCF7 = assay: Cell cycle arrest in human MCF7 cells assessed as decrease in S-phase at 0.25 to 0.5 uM after 24 hrs by propidium iodide-staining based flow cytometric analysis; type: functional
Summary of the method: (§2)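 Cells were seeded at 5 × 10^5 cells/mL. At 24 h after plating they were treated with increasing concentrations for 24 h, washed in PBS, and fixed in ice-cold 70% ethanol for at least 24 h. They were stained with propidium iodide plus RNase A for 30 min at 37 °C and analysed by flow cytometry for phase distribution.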

Mus musculus [3] = species: Mus musculus; assay: Inhibition of full length recombinant mouse PI3K p110alpha/p65alpha at 1 uM relative to control
Summary of the method: (§3)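 Eurofins KinaseProfiler panel with compound at a single 1 μM concentration. ATP at the Km of each kinase. Result is % inhibition, mean of two independent experiments.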

[4] = Half life in Sprague-Dawley rat at 20 mg/kg, po administered as single dose by HPLC analysis; type: ADME, organism-based; settings: in vivo; summary of the method: as §1
T47D [5] = assay: Induction of autophagy in human T47D cells assessed as increase in LC3-2 puncta level at 0.25 to 0.5 uM after 48 hrs by immunofluorescence staining based microscopic analysis; type: functional, cell-based
Summary of the method: (§4)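 Cells seeded on glass coverslips in complete 1640 or DMEM and incubated with inhibitors at different concentrations for 48 h. Fixed in 4% paraformaldehyde, permeabilized with 0.15% Triton X-100, blocked in 4% BSA/PBS for 1 h at room temperature. Anti-LC3B (1:200) overnight, then FITC-conjugated secondary, DAPI nuclear stain. LC3B-II puncta viewed by fluorescence microscopy.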

Mus musculus [6] = assay: Up regulation of LC3B levels in human T47D cells xenografted in BALB/c nude mouse administered via oral gavage after 3 weeks by hematoxylin and eosine staining based light microscopic assay; type: functional, cell-based
Summary of the method: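 Tumors taken from daily-dosed T-47D xenograft mice, formalin-fixed and paraffin-embedded, cut into 5 μm sections. Sections deparaffinized, rehydrated, and incubated overnight at 4 °C with anti-LC3B at 1:100. Then biotin-labeled secondary for 1 h at room temperature, ABC-peroxidase with DAB, hematoxylin counterstain. Read by light microscopy.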

[7] = molecular target: Phosphatidylinositol 4,5-bisphosphate 3-kinase catalytic subunit gamma isoform (Homo sapiens) (UniProt P48736); assay: Inhibition of full length recombinant human PI3K p120gamma at 1 uM relative to control; summary of the method: as §3
SiHa = assay: Induction of autophagy in human SiHa cells assessed as increase in LC3-2 puncta level after 48 hrs by immunofluorescence staining based microscopic analysis; type: functional, cell-based; summary of the method: as §4
Mus musculus [8] = assay: Down regulation of 4E-BP1 phosphorylation at Thr37/46 residues in human T47D cells xenografted in BALB/c nude mouse administered via oral gavage after 3 weeks by hematoxylin and eosine staining based light microscopic assay; type: functional, cell-based
Summary of the method: (§5)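 Tumours from the oral 3-week T-47D xenograft study were formalin-fixed, paraffin-embedded and cut into 5 μm sections. Sections were deparaffinized, rehydrated and incubated overnight at 4 °C with phospho-specific primary antibody at 1:100. Biotin secondary was applied for 1 h at room temperature, then ABC-peroxidase/DAB with hematoxylin counterstain. Sections were viewed by light microscopy.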

Mus musculus [9] = assay: Down regulation of AKT phosphorylation at Ser473 residues in human T47D cells xenografted in BALB/c nude mouse administered via oral gavage after 3 weeks by hematoxylin and eosine staining based light microscopic assay; type: functional, cell-based; summary of the method: as §5
[10] = Oral bioavailability in Sprague-Dawley rat at 20 mg/kg administered as single dose by HPLC analysis; type: ADME, organism-based; settings: in vivo
Summary of the method: (§6)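 Rats fasted overnight, then given a single 20 mg/kg dose either iv or po. Blood collected and centrifuged immediately to obtain plasma. Plasma drug levels measured by HPLC, and pharmacokinetic parameters derived from both routes.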

[11] = Tmax in Sprague-Dawley rat at 20 mg/kg, po administered as single dose by HPLC analysis; type: ADME, organism-based; settings: in vivo; summary of the method: as §6
T47D [12] = assay: Induction of autophagy in human T47D cells assessed as increase in LC3-2 level at 0.25 to 0.5 uM after 48 hrs by Western blot analysis; type: functional, cell-based
Summary of the method: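 Cells treated with test agents at several concentrations for 2 days (48 h). LC3B-II detected by Western blot on lysates, with β-actin as internal control. Membranes blocked in 5% skim milk, primary antibodies at 4 °C overnight, peroxidase-conjugated anti-mouse or anti-rabbit IgG secondary, ECL detection.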

[13] = molecular target: Phosphatidylinositol 4-phosphate 3-kinase C2 domain-containing subunit alpha (Homo sapiens) (UniProt O00443); assay: Inhibition of human PI3KC2alpha at 1 uM relative to control; summary of the method: as §3
Homo sapiens [14] = species: Homo sapiens; assay: Inhibition of mTORC1 in human MDA-MB-231 cells assessed as reduction in 4E-BP1 phosphorylation at Ser65 residues at 0.25 to 0.5 uM by Western blot analysis; type: cell-based
Summary of the method: (§7)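 Cells treated with the indicated concentrations, then whole-cell lysates immunoblotted. mTORC1 activity read as S6 and 4E-BP1 phosphorylation; mTORC2 activity read as AKT Ser473 phosphorylation. Blocking in 5% skim milk, primary antibodies at 4 °C overnight, peroxidase-conjugated secondary, ECL detection.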

Homo sapiens [15] = species: Homo sapiens; assay: Inhibition of mTORC1 in human SiHa cells assessed as reduction in 4E-BP1 phosphorylation at Thr37/46 residues at 0.25 to 0.5 uM by Western blot analysis; type: cell-based; summary of the method: as §7
[16] = Cmax in Sprague-Dawley rat at 20 mg/kg, iv administered as single dose by HPLC analysis; type: ADME, organism-based; design: dose 20 mg/kg, route intravenous; settings: in vivo; summary of the method: as §1
T47D [17] = assay: Cell cycle arrest in human T47D cells assessed as accumulation at G0/G1 phase at 0.25 to 0.5 uM after 24 hrs by propidium iodide-staining based flow cytometric analysis; type: functional; summary of the method: as §2
Homo sapiens [18] = species: Homo sapiens; assay: Inhibition of mTORC1 in human SiHa cells assessed as reduction in 4E-BP1 phosphorylation at Ser65 residues at 0.25 to 0.5 uM by Western blot analysis; type: cell-based; summary of the method: as §7
[19] = molecular target: PI3K p110 alpha/p85 alpha (Mus musculus) (UniProt P26450+P42337); assay: Inhibition of full length recombinant mouse PI3K p110alpha/p85alpha at 1 uM relative to control; type: protein-complex assay; summary of the method: as §3
T47D [20] = assay: Cell cycle arrest in human T47D cells assessed as decrease in S-phase at 0.25 to 0.5 uM after 24 hrs by propidium iodide-staining based flow cytometric analysis; type: functional; summary of the method: as §2
Homo sapiens [21] = species: Homo sapiens; assay: Inhibition of mTORC2 in human MDA-MB-231 cells assessed as reduction in AKT phosphorylation at Ser473 residues at 0.25 to 0.5 uM by Western blot analysis; type: cell-based
Summary of the method: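 Cells exposed to a range of compound concentrations; whole-cell lysates immunoblotted for phospho-AKT (Ser473) as the mTORC2 readout, alongside S6 and 4E-BP1 phosphorylation for mTORC1. Membranes blocked in 5% skim milk, primary antibodies overnight at 4 °C, peroxidase-conjugated anti-mouse or anti-rabbit IgG secondary, ECL detection. Rapamycin as comparator.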

Sequence of Phosphatidylinositol 4-phosphate 3-kinase C2 domain-containing subunit alpha (Homo sapiens) (O00443 whole entry, the tested form may be a part): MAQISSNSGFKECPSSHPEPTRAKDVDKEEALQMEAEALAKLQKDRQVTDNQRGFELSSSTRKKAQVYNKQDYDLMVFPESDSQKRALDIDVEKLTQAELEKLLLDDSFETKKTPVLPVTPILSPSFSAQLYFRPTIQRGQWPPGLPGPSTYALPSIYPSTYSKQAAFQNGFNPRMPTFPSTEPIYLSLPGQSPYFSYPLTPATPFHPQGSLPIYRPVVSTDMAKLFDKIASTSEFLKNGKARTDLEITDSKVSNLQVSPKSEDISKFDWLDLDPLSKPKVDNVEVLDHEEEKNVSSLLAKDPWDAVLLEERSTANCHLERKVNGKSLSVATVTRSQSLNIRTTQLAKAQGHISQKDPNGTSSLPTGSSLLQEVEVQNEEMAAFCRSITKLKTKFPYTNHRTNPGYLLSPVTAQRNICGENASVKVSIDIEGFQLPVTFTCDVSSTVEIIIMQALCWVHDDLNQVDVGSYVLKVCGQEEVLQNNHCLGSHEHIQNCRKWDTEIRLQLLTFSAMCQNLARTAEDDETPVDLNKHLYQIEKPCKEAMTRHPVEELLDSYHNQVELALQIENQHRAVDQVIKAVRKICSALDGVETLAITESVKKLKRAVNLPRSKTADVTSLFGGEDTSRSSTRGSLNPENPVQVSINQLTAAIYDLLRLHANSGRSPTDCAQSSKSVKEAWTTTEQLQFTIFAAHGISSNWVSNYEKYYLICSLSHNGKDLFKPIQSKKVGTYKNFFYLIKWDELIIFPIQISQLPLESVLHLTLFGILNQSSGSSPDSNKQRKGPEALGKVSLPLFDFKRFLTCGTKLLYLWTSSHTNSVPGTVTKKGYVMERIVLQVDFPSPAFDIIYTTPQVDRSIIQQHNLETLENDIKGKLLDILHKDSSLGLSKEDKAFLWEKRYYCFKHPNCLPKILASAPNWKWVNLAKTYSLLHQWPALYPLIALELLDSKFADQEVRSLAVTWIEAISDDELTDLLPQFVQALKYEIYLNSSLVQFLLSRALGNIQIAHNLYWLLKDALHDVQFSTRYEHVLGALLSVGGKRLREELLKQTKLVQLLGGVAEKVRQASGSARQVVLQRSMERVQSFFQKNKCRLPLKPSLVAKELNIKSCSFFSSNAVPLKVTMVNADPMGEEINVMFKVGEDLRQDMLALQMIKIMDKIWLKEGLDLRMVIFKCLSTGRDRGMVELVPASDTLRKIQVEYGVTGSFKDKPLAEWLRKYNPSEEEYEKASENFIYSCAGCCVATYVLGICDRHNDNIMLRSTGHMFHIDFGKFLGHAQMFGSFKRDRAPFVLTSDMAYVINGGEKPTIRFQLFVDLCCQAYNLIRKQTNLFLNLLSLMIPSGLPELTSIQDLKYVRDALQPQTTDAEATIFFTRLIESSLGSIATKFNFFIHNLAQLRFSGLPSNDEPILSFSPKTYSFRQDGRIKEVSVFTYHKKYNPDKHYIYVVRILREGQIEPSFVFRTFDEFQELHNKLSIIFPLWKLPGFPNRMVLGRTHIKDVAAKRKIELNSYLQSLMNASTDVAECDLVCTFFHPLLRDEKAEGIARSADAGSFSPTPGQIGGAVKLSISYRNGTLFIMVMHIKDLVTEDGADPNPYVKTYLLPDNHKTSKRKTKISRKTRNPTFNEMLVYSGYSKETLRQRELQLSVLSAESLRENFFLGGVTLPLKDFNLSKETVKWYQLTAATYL
Sequence of Phosphatidylinositol 4,5-bisphosphate 3-kinase catalytic subunit gamma isoform (Homo sapiens) (P48736 whole entry, looked up, canonical isoform): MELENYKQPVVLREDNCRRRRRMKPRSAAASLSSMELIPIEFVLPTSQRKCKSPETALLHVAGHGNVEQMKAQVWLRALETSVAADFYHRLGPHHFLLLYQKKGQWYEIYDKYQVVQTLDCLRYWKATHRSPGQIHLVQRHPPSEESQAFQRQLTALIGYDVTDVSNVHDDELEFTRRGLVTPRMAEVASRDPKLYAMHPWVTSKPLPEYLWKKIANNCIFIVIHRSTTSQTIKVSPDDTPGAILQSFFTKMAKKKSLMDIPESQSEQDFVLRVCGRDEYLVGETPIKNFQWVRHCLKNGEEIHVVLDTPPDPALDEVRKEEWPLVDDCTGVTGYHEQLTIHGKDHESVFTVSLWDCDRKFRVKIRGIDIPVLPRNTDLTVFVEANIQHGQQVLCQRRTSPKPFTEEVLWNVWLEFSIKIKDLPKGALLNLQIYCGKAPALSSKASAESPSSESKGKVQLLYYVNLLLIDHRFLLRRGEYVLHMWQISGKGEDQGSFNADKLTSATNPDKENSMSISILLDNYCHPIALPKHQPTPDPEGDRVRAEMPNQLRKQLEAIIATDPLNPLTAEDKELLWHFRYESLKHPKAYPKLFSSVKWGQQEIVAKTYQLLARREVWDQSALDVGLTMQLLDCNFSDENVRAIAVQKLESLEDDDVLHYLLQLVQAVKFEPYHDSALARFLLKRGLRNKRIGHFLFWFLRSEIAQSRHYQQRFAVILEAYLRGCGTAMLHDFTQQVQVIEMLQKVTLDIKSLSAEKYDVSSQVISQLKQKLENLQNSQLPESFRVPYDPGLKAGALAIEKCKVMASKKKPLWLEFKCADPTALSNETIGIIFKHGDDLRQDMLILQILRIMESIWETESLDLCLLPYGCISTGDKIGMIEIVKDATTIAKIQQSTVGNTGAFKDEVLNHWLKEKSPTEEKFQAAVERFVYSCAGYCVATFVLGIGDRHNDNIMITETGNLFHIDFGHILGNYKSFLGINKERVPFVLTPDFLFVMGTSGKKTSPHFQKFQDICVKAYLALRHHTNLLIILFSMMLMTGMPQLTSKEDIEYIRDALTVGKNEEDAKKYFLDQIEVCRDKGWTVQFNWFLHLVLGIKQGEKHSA

AUC(0-inf) [1]: 2850 ng·h/mL
clearance [2]: 25.5 mL/min/kg
inhibition (Mus musculus [3]): 9%
half-life [4]: 9.98 h
inhibition [7]: 4%
bioavailability [10]: 43.5%
Tmax [11]: 3 h
inhibition [13]: 4%
Cmax [16]: 4470 ng/mL
inhibition [19]: 17%
SMILES: N#CCN1CCC(n2c(=O)cnc3cnc4ccc(-c5ccc(N)nc5)cc4c32)CC1
Activity (MCF7): Active
Activity (T47D [5]): Active
Activity (Mus musculus [6]): Dose-dependent effect
Activity (SiHa): Dose-dependent effect
Activity (Mus musculus [8]): Dose-dependent effect
Activity (Mus musculus [9]): Dose-dependent effect
Activity (T47D [12]): Active
inhibition (Homo sapiens [14]): Active
inhibition (Homo sapiens [15]): Active
Activity (T47D [17]): Active
inhibition (Homo sapiens [18]): Active
Activity (T47D [20]): Active
inhibition (Homo sapiens [21]): Active
